≈ marks a conversion by molar mass, not a printed value.
How the values were obtained:
Format in all cases: functional
Staphylococcus aureus [1] = test: Antimicrobial activity against Staphylococcus aureus RCMB 106001 by twofold serial dilution method
How it was run: (§1)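 MIC was determined by further twofold serial dilution across twelve levels, from 1000 down to 0.49. Strains were the same bacterial, yeast and fungal RCMB isolates used in the diffusion screen.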

Bacillus subtilis [2] = test: Antimicrobial activity against Bacillus subtilis RCMB 101001 at 2.5 mg/ml by agar diffusion technique; details: read-out: DIZ
How it was run: (§2)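 Agar well diffusion. Test compounds and reference standard drugs were diluted to 5.0, 2.5 and 1.0 mg/mL and applied to 0.6 cm wells. Inhibition zone beyond the control was scored as 0 (no inhibition), + (0.1–0.5 cm), ++ (0.6–1.0 cm) or +++ (1.0–1.5 cm).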

Candida albicans [3] = test: Antimicrobial activity against Candida albicans RCMB 005003 at 2.5 mg/ml by agar diffusion technique; details: read-out: DIZ; how it was run: as §2
[4] = system: Syncephalastrum racemosum; test: Antimicrobial activity against Syncephalastrum racemosum RCMB 016001 at 1 mg/ml by agar diffusion technique; details: read-out: DIZ; how it was run: as §2
[5] = system: Syncephalastrum racemosum; test: Antimicrobial activity against Syncephalastrum racemosum RCMB 016001 at 2.5 mg/ml by agar diffusion technique; details: read-out: DIZ; how it was run: as §2
Candida albicans [6] = test: Antimicrobial activity against Candida albicans RCMB 005003 at 1 mg/ml by agar diffusion technique; details: read-out: DIZ; how it was run: as §2
Escherichia coli [7] = test: Antimicrobial activity against Escherichia coli RCMB 103001 at 1 mg/ml by agar diffusion technique; details: read-out: DIZ; how it was run: as §2
Escherichia coli [8] = test: Antimicrobial activity against Escherichia coli RCMB 103001 by twofold serial dilution method; how it was run: as §1
Penicillium italicum [9] = test: Antimicrobial activity against Penicillium italicum RCMB 001018 at 2.5 mg/ml by agar diffusion technique; details: read-out: DIZ; how it was run: as §2
Aspergillus fumigatus [10] = test: Antimicrobial activity against Aspergillus fumigatus RCMB 002008 at 2.5 mg/ml by agar diffusion technique; details: read-out: DIZ; how it was run: as §2
Staphylococcus aureus [11] = test: Antimicrobial activity against Staphylococcus aureus RCMB 106001 at 2.5 mg/ml by agar diffusion technique; details: read-out: DIZ; how it was run: as §2
Pseudomonas aeruginosa [12] = test: Antimicrobial activity against Pseudomonas aeruginosa RCMB 102002 at 1 mg/ml by agar diffusion technique; details: read-out: DIZ; how it was run: as §2
Aspergillus fumigatus [13] = test: Antimicrobial activity against Aspergillus fumigatus RCMB 002008 at 1 mg/ml by agar diffusion technique; details: read-out: DIZ; how it was run: as §2
Penicillium italicum [14] = test: Antimicrobial activity against Penicillium italicum RCMB 001018 at 1 mg/ml by agar diffusion technique; details: read-out: DIZ; how it was run: as §2
Pseudomonas aeruginosa [15] = test: Antimicrobial activity against Pseudomonas aeruginosa RCMB 102002 by twofold serial dilution method; how it was run: as §1
Staphylococcus aureus [16] = test: Antimicrobial activity against Staphylococcus aureus RCMB 106001 at 1 mg/ml by agar diffusion technique; details: read-out: DIZ; how it was run: as §2
Pseudomonas aeruginosa [17] = test: Antimicrobial activity against Pseudomonas aeruginosa RCMB 102002 at 2.5 mg/ml by agar diffusion technique; details: read-out: DIZ; how it was run: as §2
Candida albicans [18] = test: Antimicrobial activity against Candida albicans RCMB 005003 by twofold serial dilution method; how it was run: as §1
Bacillus subtilis [19] = test: Antimicrobial activity against Bacillus subtilis RCMB 101001 at 5 mg/ml by agar diffusion technique; details: read-out: DIZ; how it was run: as §2
Bacillus subtilis [20] = test: Antimicrobial activity against Bacillus subtilis RCMB 101001 at 1 mg/ml by agar diffusion technique; details: read-out: DIZ; how it was run: as §2
Escherichia coli [21] = test: Antimicrobial activity against Escherichia coli RCMB 103001 at 2.5 mg/ml by agar diffusion technique; details: read-out: DIZ; how it was run: as §2
[22] = system: Syncephalastrum racemosum; test: Antimicrobial activity against Syncephalastrum racemosum RCMB 016001 at 5 mg/ml by agar diffusion technique; details: read-out: DIZ; how it was run: as §2
Aspergillus fumigatus [23] = test: Antimicrobial activity against Aspergillus fumigatus RCMB 002008 at 5 mg/ml by agar diffusion technique; details: read-out: DIZ; how it was run: as §2
Candida albicans [24] = test: Antimicrobial activity against Candida albicans RCMB 005003 at 5 mg/ml by agar diffusion technique; details: read-out: DIZ; how it was run: as §2
Penicillium italicum [25] = test: Antimicrobial activity against Penicillium italicum RCMB 001018 by twofold serial dilution method; how it was run: as §1
Aspergillus fumigatus [26] = test: Antimicrobial activity against Aspergillus fumigatus RCMB 002008 by twofold serial dilution method; how it was run: as §1
Staphylococcus aureus [27] = test: Antimicrobial activity against Staphylococcus aureus RCMB 106001 at 5 mg/ml by agar diffusion technique; details: read-out: DIZ; how it was run: as §2
[28] = system: Syncephalastrum racemosum; test: Antimicrobial activity against Syncephalastrum racemosum RCMB 016001 by twofold serial dilution method; how it was run: as §1
Pseudomonas aeruginosa [29] = test: Antimicrobial activity against Pseudomonas aeruginosa RCMB 102002 at 5 mg/ml by agar diffusion technique; details: read-out: DIZ; how it was run: as §2
Bacillus subtilis [30] = test: Antimicrobial activity against Bacillus subtilis RCMB 101001 by twofold serial dilution method; how it was run: as §1
[31] = Escherichia coli, RCMB 103001, read-out: MIC

Structure (SMILES) | zone of inhibition at 2500 µg/mL (Bacillus subtilis [2]) [mm] | zone of inhibition at 2500 µg/mL (Candida albicans [3]) [mm] | zone of inhibition at 1000 µg/mL [4] [mm] | zone of inhibition at 2500 µg/mL [5] [mm] | zone of inhibition at 1000 µg/mL (Candida albicans [6]) [mm] | zone of inhibition at 1000 µg/mL (Escherichia coli [7]) [mm] | MIC (Escherichia coli [8]; [31]) [µg/mL] | zone of inhibition at 2500 µg/mL (Penicillium italicum [9]) [mm] | zone of inhibition at 2500 µg/mL (Aspergillus fumigatus [10]) [mm] | zone of inhibition at 2500 µg/mL (Staphylococcus aureus [11]) [mm] | zone of inhibition at 1000 µg/mL (Pseudomonas aeruginosa [12]) [mm] | zone of inhibition at 1000 µg/mL (Aspergillus fumigatus [13]) [mm] | zone of inhibition at 1000 µg/mL (Penicillium italicum [14]) [mm] | zone of inhibition at 1000 µg/mL (Staphylococcus aureus [16]) [mm] | zone of inhibition at 2500 µg/mL (Pseudomonas aeruginosa [17]) [mm] | zone of inhibition at 1000 µg/mL (Bacillus subtilis [20]) [mm] | zone of inhibition at 2500 µg/mL (Escherichia coli [21]) [mm] | further results
C1=N\n2c(nnc2-c2cccnc2)SCCCCSc2nnc(-c3cccnc3)n2/N=C\c2ccccc2OCCCCOc2ccccc2/1 | 0 | 1 | 0 | 0 | 0 | 1 | 250 (≈ 356 µM) | 0 | 0 | 1 | 0 | 0 | 0 | 1 | 0 | 0 | 1 | MIC (Staphylococcus aureus [1]): 250 µg/mL (≈ 356 µM); MIC (Staphylococcus aureus [1]; Staphylococcus aureus, RCMB 106001, read-out: MIC): 250 µg/mL (≈ 356 µM); MIC (Pseudomonas aeruginosa [15]): 250 µg/mL (≈ 356 µM); MIC (Pseudomonas aeruginosa [15]; Pseudomonas aeruginosa, RCMB 102002, read-out: MIC): 250 µg/mL (≈ 356 µM); MIC (Candida albicans [18]): 250 µg/mL (≈ 356 µM); MIC (Candida albicans [18]; Candida albicans, RCMB 005003, read-out: MIC): 250 µg/mL (≈ 356 µM); zone of inhibition at 5000 µg/mL (Bacillus subtilis [19]): 0 mm; zone of inhibition at 5000 µg/mL [22]: 0 mm; zone of inhibition at 5000 µg/mL (Aspergillus fumigatus [23]): 0 mm
OC(COc1ccccc1/C=N\n1c(-c2cccnc2)n[nH]c1=S)COc1ccccc1/C=N\n1c(-c2cccnc2)n[nH]c1=S | 1 | 0 | 0 | 1 | 0 | 0 | 250 (≈ 384 µM) | 6 | 0 | 0 | 0 | 0 | 6 | 0 | 0 | 1 | 1 | zone of inhibition at 5000 µg/mL (Candida albicans [24]): 0 mm; MIC (Penicillium italicum [25]): 250 µg/mL (≈ 384 µM); MIC (Aspergillus fumigatus [26]): 250 µg/mL (≈ 384 µM); MIC (Aspergillus fumigatus [26]; Aspergillus fumigatus, RCMB 002008, read-out: MIC): 250 µg/mL (≈ 384 µM); MIC (Escherichia coli [8]): 250 µg/mL (≈ 384 µM); zone of inhibition at 5000 µg/mL (Staphylococcus aureus [27]): 0 mm; MIC [28]: 250 µg/mL (≈ 384 µM); MIC ([28]; Syncephalastrum racemosum, RCMB 016001, read-out: MIC): 250 µg/mL (≈ 384 µM); zone of inhibition at 5000 µg/mL (Pseudomonas aeruginosa [29]): 0 mm; MIC (Bacillus subtilis [30]): 250 µg/mL (≈ 384 µM); MIC (Bacillus subtilis [30]; Bacillus subtilis, RCMB 101001, read-out: MIC): 250 µg/mL (≈ 384 µM)

Source: ChEMBL document CHEMBL1629465, “Efficient synthesis of novel 1,2,4-triazole fused acyclic and 21-28 membered macrocyclic and/or lariat macrocyclic oxaazathia crown compounds with potential antimicrobial activity” (2010)
